Assay results gathered from unrelated publications.
Protocols differ between the studies behind these lines.
Target: Serine/threonine-protein kinase PAK 2 (PAK2, Homo sapiens, UniProt Q13177)

`FC(F)(F)Oc1cccc(-c2cnc3ccc(-c4ccncc4)nn23)c1` has a remaining binding of 43% (cell-free assay; competition with immobilised ligand; 5 µM).
`Cc1cnc(Nc2ccc(C(=O)N3CCC(N4CCCC4)CC3)cc2)nc1-c1cc2ccccc2s1` gave a remaining binding of 76% (binding; competition with immobilised ligand; 1 µM).
For `CN(C)c1nccc(-c2cnc3ncccn23)n1`, the remaining binding was 100% (binding; 1 µM).
With `CN(C(=O)c1ccccc1)c1cc(N(C)c2ccc3c(c2)CCc2ccc(C(=O)NCCN4CCOCC4)cc2C3=O)ccc1F` the remaining binding was 63% (cell-free assay; competition with immobilised ligand; 1 µM).
`O=C(Nc1c[nH]nc1C(=O)NC1CCNCC1)c1cc(F)cc(F)c1` gave a remaining binding of 100% (binding; competition with immobilised ligand; 1 µM).
The remaining binding of `O=C(c1ccc(Nc2nccc(-c3cc4ccccc4s3)n2)cc1)N1CCC(N2CCCC2)CC1` is reported as 69% (binding; competition with immobilised ligand; 1 µM).
`O=C(N1CCS(=O)(=O)CC1)N1C[C@H](c2ccc(OC(F)(F)F)cc2)C[C@H](c2nc(C3CC3)no2)C1` has a remaining binding of 90% (cell-free assay; competition with immobilised ligand; 1 µM).
`C[C@@H](c1ccc(-n2cnc3c(N)ncnc32)cc1)N1CCc2nn(C)c(Cc3ccccc3)c2C1=O` gave a remaining binding of 61% (binding; competition with immobilised ligand; 0.1 µM).
With `C[C@@H]1CCN(c2nccc(-c3cnn4ncccc34)n2)C1` the remaining binding was 99% (binding; 1 µM).
The remaining binding of `CNCc1ccccc1-c1csc([C@@H](C)Nc2nc(C)nc3cc(OC)c(OC)cc23)c1` is reported as 88% (cell-free assay; competition with immobilised ligand; 1 µM).
With `c1cncc(-c2cccc(Nc3nccc(NC4CCCCC4)n3)c2)c1` the remaining binding was 56% (binding; competition with immobilised ligand; 10 µM).
With `CN(C)c1ncc(F)c(-c2cnn3ncccc23)n1` the remaining binding was 89% (binding; 1 µM).
With `C[C@@]1(Cc2ccc(C#N)cc2)C(=O)N(c2cc(Cl)cc(Cl)c2)c2ncc(C(=O)NC3(c4nc(C5CCC5)no4)CC3)n21` the remaining binding was 64% (cell-free assay; competition with immobilised ligand; 1 µM).
With `COc1ncc2cc3ccccc3nc2c1C#N` the remaining binding was 85% (cell-free assay; competition with immobilised ligand; 5 µM).
For `C[C@@H]1CN(c2ccc3ncc(-c4ccc5[nH]nc(C6CC6)c5c4)n3n2)C[C@H](C)O1`, the remaining binding was 55% (binding; competition with immobilised ligand; 0.5 µM).
`CCC(=O)N[C@H]1CC[C@@H](C(=O)N(C)c2ccc(-c3nc4ccccc4o3)cc2)C1` has a remaining binding of 100% (cell-free assay; competition with immobilised ligand; 1 µM).
The remaining binding of `Cc1cnn2ncc(-c3ccnc(N(C)C)n3)c2c1` is reported as 96% (binding; 1 µM).
For `CCS(=O)(=O)c1cc2cc(C[C@@](O)(CC(C)(C)c3ccc(F)cc3C(N)=O)C(F)(F)F)[nH]c2cn1`, the remaining binding was 94% (cell-free assay; competition with immobilised ligand; 1 µM).
`N[C@H]1CCN(c2nccc(-c3cnn4ncccc34)n2)C1` gave a remaining binding of 87% (binding; 1 µM).
With `N#Cc1ccccc1CSc1nnc2c(n1)[nH]c1ccccc12` the remaining binding was 88% (binding; competition with immobilised ligand; 10 µM).
With `F[C@@H]1CCN(c2nccc(-c3cnn4ncccc34)n2)C1` the remaining binding was 100% (binding; 1 µM).
`CNC(=O)[C@@H]1CC[C@@H](n2c(-c3ccc4cnccc4c3)nc3ccc(C(=O)NCc4cccc(C(N)=O)c4)cc32)C1` has a remaining binding of 96% (binding; competition with immobilised ligand; 1 µM).
`O=C(c1ccc(Nc2ncc(Cl)c(-c3ccc(Cl)s3)n2)cc1)N1CCC(N2CCCC2)CC1` has a remaining binding of 49% (binding; competition with immobilised ligand; 1 µM).
`C[C@@H](c1cccc(C#N)c1)n1cc(Cl)cc(C(N)=O)c1=N` gave a remaining binding of 96% (cell-free assay; competition with immobilised ligand; 1 µM).
